Assay outcomes deposited in PubChem BioAssay by Broad Institute.
Only some compounds are listed: those with a hit (about 1.7% of all), similar ones and a draw of the others.
AI-2 QS mod: modulators of Vibrio harveyi AI-2 quorum sensing system; activity change, % at 7.5 µM; Vibrio harveyi JMH597 AI-2 luminescence/OD600 ratio, 9 h; active compounds read low; strain lacks LuxN and CqsS sensors; 0 = neutral-control median; 300,000 compounds, 0.4% hits; in the data active = activity change below about -75%, passing the limit was not always enough; inconclusive = no clear call, values can overlap the other calls;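 note: luminescence divided by OD600 gain over 9 h not by final OD600 alone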
CAL PDZ FP-1: CAL PDZ (human) peptide binding inhibition; Q9HD26; purified CAL PDZ, TMR-peptide fluorescence polarization, 1 h; inhibition, % at 24.9 µM; 300,000 compounds, 0.92% hits;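 active = mean inhibition of at least 30% with at least half of replicates also reaching 30%; inconclusive = no clear call, values can overlap the other calls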;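 note: 0% = DMSO neutral control and 100% = excess unlabeled competitor peptide PRC23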
Rce1 inhib: inhibitors of yeast Ras-converting enzyme. yeast membranes, quenched prenylated peptide cleavage fluorescence. calls only. 290,000 compounds, 0.27% hits. AID 2563;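 active = fall in fluorescence gain of 50% or more versus controls, with final raw signal at or below 3038400; inconclusive = same 50% fall but final raw signal above 3038400; inactive = fall in fluorescence gain under 50%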;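 note: plate controls were neutral control wells for no effect and wells lacking membranes for full effect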
Target sequence (Q03530 whole entry, looked up): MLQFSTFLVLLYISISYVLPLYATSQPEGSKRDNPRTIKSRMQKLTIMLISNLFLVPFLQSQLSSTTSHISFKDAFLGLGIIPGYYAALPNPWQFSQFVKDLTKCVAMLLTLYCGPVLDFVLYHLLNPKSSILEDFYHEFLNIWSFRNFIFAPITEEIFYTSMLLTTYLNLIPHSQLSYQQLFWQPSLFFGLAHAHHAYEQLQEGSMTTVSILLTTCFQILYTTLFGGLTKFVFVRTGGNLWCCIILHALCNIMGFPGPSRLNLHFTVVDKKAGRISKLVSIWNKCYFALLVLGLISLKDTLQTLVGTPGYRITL
ARNT TACC3 PPI: disruptors of human ARNT/TACC3 interaction; AID 623870; Q9Y6A5; AlphaScreen His-ARNT PAS-B/GST-TACC3 binding, luminescence; TACC3 fragment carries E629A point mutation; inhibition, % at 9.99 µM; 390,000 compounds, 0.66% hits;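 active = mean inhibition of replicates at least 50% and at least half of replicates each reaching 50%; inconclusive = half or more replicates reach 50% but mean below 50%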;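 note: 0% = complete ARNT plus TACC3 wells and 100% = ARNT alone without TACC3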
CAL PDZ FP-2: human CAL PDZ-peptide interaction inhibition; Q9HD26; inhibition, % at 20 µM; AID 504414; purified CAL PDZ, TMR-peptide fluorescence polarization, 1 h; 330,000 compounds, 0.02% hits;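 active = highest replicate inhibition of at least 40%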;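 note: plate controls were DMSO neutral control wells for no effect and unlabeled competitor peptide control wells for full effect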
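Test system: purified CerCALP PDZ construct; Compound dosing: one concentration, 20 µM compound; Also added: TMR-labelled reporter peptide T*-PRC34 bound in PDZ groove; Read-out: inhibition from polarization loss; Controls: unlabelled peptide and DMSO controls; Signal: FP readout, S and P plane fluorescence; Incubation: 1 h at RT.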
* hit, by the source's call; i = inactive; ? = inconclusive; . = no result given; + = active, no number; ! = not active in a repeat.

SMILES | AI-2 QS mod | CAL PDZ FP-1 | Rce1 inhib | ARNT TACC3 PPI | CAL PDZ FP-2
CC(C)CNS(=O)(=O)c1cc(C(=O)N2CC(C)OC(C)C2)c(Cl)cc1Cl (centres undefined) | 21 | -1 | i | -3 | -2
O=S(=O)(c1ccc(Cl)nc1)N1CCOCC1 | . | 6 | . | 22* | 0
CC1(C)CN(c2ccc(C(=O)c3ccccc3)cc2)C1=O | 12 | 4 | i | -3 | 0
N/C(Cc1ccc(Cl)cc1)=N\OC(=O)c1ccccc1 | -90* | 1 | i | . | -2
CCCCCC(=O)NNC1CC(=O)N(c2ccccc2)C1=O (centres undefined) | 7 | . | i | . | .
Cc1ccc(C2(C)NC(=O)N(CC(=O)NNC(=O)c3cc(C)oc3C)C2=O)cc1 (centres undefined) | -79* | 9 | i | -5 | -2
COc1ccc(Cl)cc1C(Nc1cccnc1)c1ccc2cccnc2c1O (centres undefined) | -82* | 5 | i | 15 | -2
C[C@@H]1CN([C@@H](C)CO)C(=O)Cc2cc(NC(=O)CCC(F)(F)F)ccc2O[C@H]1CN(C)Cc1ccc2c(c1)OCO2 | . | . | . | 0 | .
C=CCCCCCCCCC(=O)NNC1CC(=O)N(c2ccccc2)C1=O (centres undefined) | 19 | 49* | i | -6 | 0
COc1ccc(C(=O)NC(=S)Nc2ccc3oc(=O)ccc3c2)cc1 | 8 | -2 | i | . | -2
Cc1cc(NC(=O)COC(=O)c2nccnc2N)n(-c2ccccc2)n1 | 34 | 2 | + | . | 0
COc1ccc(NC(=O)CSc2nc3sc(C)cc3c(=O)n2C)c(OC)c1 | 18 | 80* | i | -2 | -1
C=CCn1c(=NC(=O)c2cccc(N3C(=O)CCC3=O)c2)sc2cccc(OC)c21 | 17 | 0 | i | 3 | -1
O=C(NNC(=O)C12CC3CC(CC(C3)C1)C2)c1ccncc1 | 16 | . | i | -8 | -1
Cn1c(=O)[nH]c(=O)c2c1nc(SCCC(=O)O)n2Cc1cccc(Br)c1 | 13 | -4 | i | -3 | 1
CCc1ccc(CNC(=O)C2CCCN(c3nnc(C)c4c(C)n(-c5ccccc5)nc34)C2)cc1 (centres undefined) | 21 | 64* | i | 1 | -2
Cc1ccc(CNS(=O)(=O)c2c(C)n(C)c(=O)n(C)c2=O)cc1 | 4 | 3 | i | -20 | -4
Cc1ccccc1N(C(=O)c1snc(C(N)=O)c1N)C(C(=O)NCc1ccccc1)c1ccc(O)cc1 (centres undefined) | 6 | -5 | i | -1 | -3
CCCCN1C(=O)NC(NS(=O)(=O)c2ccc(N)cc2)(C(F)(F)F)C1=O (centres undefined) | . | -4 | . | -11 | 0
c1ccc(-c2nnc(-c3ccccc3)c(-c3c[nH]c4ccccc34)n2)cc1 | -10 | . | i | -4 | 0
CCc1ccc(CN(C)C(=O)C2CCC(=O)N(CCc3ccc(OC)cc3)C2)nc1 (centres undefined) | 26 | -1 | i | 6 | -2
COC(=O)c1ccc(NC(=O)COC(=O)C2=NN(c3ccccc3)C(=O)CC2)cc1 | . | -7 | . | -6 | -1
CN(C)S(=O)(=O)c1ccc(Cl)c(C(=O)Nc2cccc([N+](=O)[O-])c2)c1 | 17 | 2 | i | 3 | 0
O=C(OCc1nc2scc(-c3ccccc3)c2c(=O)[nH]1)c1cc(Cl)ccc1[N+](=O)[O-] | 18 | -6 | i | -3 | -2
COc1ccc(N2CCN(S(=O)(=O)CCNC(=O)COc3ccccc3)CC2)cc1 | 35 | 0 | i | 0 | 2
SMILES | AI-2 QS mod | CAL PDZ FP-1 | Rce1 inhib | ARNT TACC3 PPI | CAL PDZ FP-2
CS(=O)(=O)N(CC(=O)N1CCN(c2ccccc2F)CC1)c1ccc2c(c1)OCCO2 | 18 | -1 | i | 1 | -3
CCCCN(C)C(=O)C1CCN(Cc2cccc(OCc3ccccc3)c2)CC1 | -14 | -7 | i | -1 | 0
Cc1ccc(C)c(CSc2nnc(-c3cccnc3)o2)c1 | -80* | . | i | -10 | -4
CCN1CCCc2cc(CN(CCN3CCOCC3)C(=S)Nc3cccc(C)c3)ccc21 | 24 | 53* | i | 33 | -1
CCOCCc1nnc(NC(=O)CS(=O)(=O)c2ccc(C)cc2)s1 | 13 | 93* | i | -3 | 0
CN1CC(=O)N(CC(=O)Nc2ccc(SC(F)F)cc2)C1=O | -86* | 1 | i | 18 | 0
COc1ccc(/C=N/NC(=O)c2cc[n+]([O-])cc2)cc1O | -3 | . | i | 72* | -1
CC(=O)OCC(=O)C1(O)CCC2C3CC(F)C4=CC(=O)CCC4(C)C3C(=O)CC21C (centres undefined) | . | 130* | . | -3 | 0
COCC(=O)N(Cc1cc2ccccc2[nH]c1=O)c1ccc(OC)cc1 | 9 | 62* | i | 4 | 0
Cc1ccc(Sc2nnc(-c3ccccc3)cc2C#N)cc1 | 0 | -4 | i | -1 | 1
CSc1nnc(-c2sc(-c3ccccc3)nc2C)n1C | 6 | -2 | + | -5 | 0
Cc1csc(NC(=O)c2ccccc2O)n1 | 48 | 0 | + | -2 | -1
COc1ccc(N2C(=O)CCC(C(=O)N3CCCCC3)C2c2ccc(F)cc2)cc1 (centres undefined) | 45 | 59* | i | -4 | -1
Cc1nonc1C(=O)N/N=C/c1ccncc1 | 15 | 2 | i | -3 | -1
Cc1ccc(-c2nn(C)c(=O)c3ccccc23)cc1CN1CCCCC1 | -1 | 47* | i | 9 | -1
C[C@H](CO)N1C[C@H](C)[C@@H](CN(C)S(=O)(=O)c2ccccc2)Oc2ccc(NS(=O)(=O)c3cn(C)cn3)cc2CC1=O | . | . | . | -9 | .
CN(C)c1ccc2cc(S(=O)(=O)O)cc(O)c2c1 | . | . | . | 36* | 1
Cn1cc([N+](=O)[O-])c(C(=O)N(Cc2ccccc2)Cc2ccccc2)n1 | 2 | 1 | i | 3 | 0
CCN(CC)C(=O)CN1C(=O)c2cccc3cccc1c23 | 3 | 37* | i | -13 | .
Cc1cccc(-c2noc(Cc3ccc(Cl)cc3)n2)c1 | -64 | -6 | i | -12 | -1
COc1cc(OC)c(OC)cc1/C=N/NC(=O)c1ccc2nc[nH]c2c1 | 23 | 1 | i | 4 | -1
CC(C)(C)c1ccc(/C=N/N2CCN(c3ccccn3)CC2)cc1 | 28 | 53* | i | 7 | -1
CCN(CC)CCCNC(=O)c1cc2c(-c3cccc(OC)c3)nn(C)c2s1 | -1 | . | + | 11 | -5
CCN1CCN(c2cc(N3CCN(C(=O)c4ccco4)CC3)c3c4c(onc24)-c2ccccc2C3=O)CC1 | -2 | -13 | i | 43 | -3
COc1ccc(C2=Nn3c(nnc3-c3ccccn3)SC2)cc1OC | 19 | 2 | i | 83* | 1
CCC(CO)Oc1cc(NCc2ccccc2)c2ncn(C(C)C)c2c1 (centres undefined) | . | 0 | . | 41*! | -1
COc1ccccc1Nc1n[nH]c(=S)s1 | 2 | 78* | i | -4 | -1
